This note sets out measurements from ChEMBL document CHEMBL3407374, “Synthesis of structural analogues of hexadecylphosphocholine and their antineoplastic, antimicrobial and amoebicidal activity” (Eur J Med Chem, 2015).

Molecules are shown by their SMILES. Values after ≈ are worked out from the molar mass of the structure shown.

Series [1] has as its system Acanthamoeba quina. Put plainly: Antiprotozoal activity against Acanthamoeba quina trophozoites assessed as viability after 1 to 48 hrs by trypan blue exclusion assay. It is filed as functional. The essentials: (§1)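 Trophozoites axenized from 2-day monoxenic agar cultures via BCS then PYG media with antibiotics, then cultured antibiotic-free in PYG. 2 × 10⁵ cells/ml suspension mixed 1:1 with medium holding compound; final […]. Survivors counted by haemocytometer with trypan blue at 1, 24, 48 h; eradication confirmed by 14-day PYG regrowth; MTC = lowest concentration giving 100% eradication.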

The nature of series [2]: Solubility of the compound in water. It is filed as physicochemical. The settings on record: buffer.
In another series the test system is THP-1. Kind of series: Cytotoxicity against human THP1 cells after 24 hrs by MTS method. It is filed as functional, cell-based. Conditions: THP-1, 24 h. The essentials:
(§2)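 THP-1 and HUT-78 grown in suspension in RPMI-1640 with FCS, glutamine, penicillin-streptomycin, NEA, 2-sulfanylethanol, sodium pyruvate; 37 °C, 5% CO₂; passaged by centrifugation. 24-h exposure; MTS read-out (water-soluble formazan) at 492/520 nm. IC50 from log inhibitor versus normalized response sigmoidal fit.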
On the technique in general: Tetrazolium dyes change colour on reduction, which living cells bring about.

A further series relates to Candida albicans. Kind of series: Antimicrobial activity against Candida albicans ATCC 8186 assessed as prevention of colony formation after 24 hrs by spectrophotometry. It is filed as functional. The settings on record: ATCC 8186, 24 h. The essentials: (§3)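 Bacteria grown 24 h on blood agar, Candida on Sabouraud agar; suspensions in physiological solution (pH 7.2), 5 × 10⁷ CFU/ml bacteria, 5 × 10⁵ CFU/ml Candida. […] suspension added to aqueous compound solution plus double-strength peptone broth (bacteria) or Sabouraud medium (Candida). Incubated 24 h at 37 °C in 96-well plates, then subcultured on agar 24 h at 37 °C.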

The subject of a further series is A2780. Kind of series: Cytotoxicity against human A2780 cells after 24 hrs by MTT method. It is filed as functional, cell-based. The settings on record: A2780, 24 h. The essentials:
(§4)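 MCF-7 grown in MEM with NEA, FCS, glutamine; A2780 in RPMI-1640 with FCS, glutamine; 37 °C, 5% CO₂, trypsin-EDTA passaging. Seeded 20 000 cells/well, treated after about 20 h; 24-h exposure. MTT read-out, formazan dissolved in DMSO, read at 492/520 nm. IC50 from log inhibitor versus normalized response sigmoidal fit.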

In the next series the test system is Acanthamoeba lugdunensis. Put plainly: Antiprotozoal activity against Acanthamoeba lugdunensis trophozoites assessed as viability after 1 to 48 hrs by trypan blue exclusion assay. It is filed as functional. The essentials: as §1
Another series concerns Escherichia coli. Put plainly: Antimicrobial activity against Escherichia coli ATCC 377/79 assessed as prevention of colony formation after 24 hrs by spectrophotometry. It is filed as functional. Conditions: ATCC 377/79, 24 h. The essentials: as §3
The test system of the next series is Staphylococcus aureus. Put plainly: Antimicrobial activity against Staphylococcus aureus ATCC 29/58 assessed as prevention of colony formation after 24 hrs by spectrophotometry. It is filed as functional. Conditions: ATCC 29/58, 24 h. The essentials:
as §3

A further series deals with MCF7. Kind of series: Cytotoxicity against human MCF7 cells after 24 hrs by MTT method. It is filed as functional, cell-based. The settings on record: MCF7, 24 h. The method in brief:
as §4

The next series relates to HuT78. Kind of series: Cytotoxicity against human HUT78 cells after 24 hrs by MTS method. It is filed as functional, cell-based. Conditions: HuT78, 24 h. The method in brief:
as §2

Series [3] is described as follows: Critical micelle concentration of the compound. It is filed as ADME.
For series [4], the system named is Acanthamoeba quina. Kind of series: Ratio of miltefosine MTC to compound MTC for Acanthamoeba quina trophozoites assessed as viability after 1 to 48 hrs by trypan blue exclusion assay. It is filed as functional.
The nature of series [5]: Cytotoxicity against human lymphocytes assessed as growth inhibition at 500 uM after 24 hrs by MTS method. It is filed as cell-based, Lymphocyte. Conditions: for inhibition at 24 h, 500 µM: human lymphocytes, read-out: GI; for growth inhibition (GI): lymphocyte, 24 h, 500 µM.

As for `CCCCCCCCCCCOP(=O)([O-])OCC[N+](C)(C)CCCCCC`, the figures for the MTC in the series with Acanthamoeba quina [1] and in the series on Acanthamoeba lugdunensis were 250 µM and 125 µM, respectively. Further, in [2], the solubility entry is “soluble”. Besides, the IC50 (as a rule, the concentration at which inhibition is half-maximal) worked out at 92 µM with THP-1, 19.2 µM in the series on A2780, 111 µM with MCF7 and 82.6 µM in the series with HuT78. In addition, the MIC (in general, the smallest concentration in the dilution series that meets the test's criterion for growth inhibition) in the series on Candida albicans is 188 µM (≈ 76.4 µg/mL); in the series with Escherichia coli it was above 1000 µM; in the series with Staphylococcus aureus, above 1000 µM.
For `CCCCCCCCOP(=O)([O-])OCC[N+](C)(C)CCCCCCCC`, the CMC in series [3] came to 1 mmol/dm3.
In the case of `CCCCCCCCCCCC[N+](C)(C)CCOP(=O)([O-])OCCCCC`, the MTC in the series with Acanthamoeba quina [1] and in the series on Acanthamoeba lugdunensis was 125 µM each time. Besides, in series [2], the solubility result was “soluble”. In addition, the IC50 in the series on THP-1 was 71.2 µM; in the series on A2780, 18.3 µM; in the series with MCF7 it was 25.8 µM; with HuT78, 68 µM. For the same compound, the figures for the minimum inhibitory concentration (MIC) with Candida albicans, in the series on Escherichia coli and in the series with Staphylococcus aureus were 352 µM (≈ 144 µg/mL), above 1000 µM and above 1000 µM, respectively.
Take `CCCCCCCCCCCCCCC[N+](C)(C)CCOP(=O)([O-])OCC`: the MTC in the series on Acanthamoeba quina [1] and with Acanthamoeba lugdunensis was 62.5 µM each time. Also, in series [2], the solubility entry was “soluble”. The concentration for half-maximal inhibition (IC50) was found to be 30.5 µM in the series with THP-1, 7.44 µM in the series on A2780, 14.4 µM with MCF7 and 35.2 µM with HuT78. Moreover, the minimum inhibitory concentration (MIC) is 21.1 µM (≈ 8.62 µg/mL) in the series with Candida albicans, above 1000 µM with Escherichia coli and above 1000 µM in the series with Staphylococcus aureus. The Ratio with Acanthamoeba quina [4] is recorded as 2. In series [5], the inhibition at 24 h, 500 µM amounted to 10%.
On to `CCCCCCCCCCCCCCOP(=O)([O-])OCC[N+](C)(C)CCC`, for which the MTC with Acanthamoeba quina [1] and in the series on Acanthamoeba lugdunensis was 125 µM each time. The solubility entry in series [2] was “soluble”. The IC50 with THP-1 amounted to 127 µM; in the series on A2780 it was 28.6 µM; in the series on MCF7, 50.6 µM; in the series with HuT78, 51.4 µM. In addition, the results for the minimum inhibitory concentration (MIC) in the series with Candida albicans, in the series on Escherichia coli and in the series on Staphylococcus aureus were 11.7 µM (≈ 4.77 µg/mL), above 1000 µM and above 1000 µM, respectively.
On to `CCCCCCCCCCOP(=O)([O-])OCC[N+](C)(C)CCCCCCC`, for which the MTC with Acanthamoeba quina [1] and in the series with Acanthamoeba lugdunensis was 250 µM in each case. For the same compound, the solubility result in [2] was “soluble”. Besides, the IC50 in the series on THP-1 turned out to be 101 µM; in the series on A2780 it was 35.1 µM; in the series with MCF7, 62.2 µM; with HuT78 it was 52.9 µM. Also, the MIC in the series on Candida albicans is 180 µM (≈ 73.3 µg/mL); in the series with Escherichia coli it was above 1000 µM; with Staphylococcus aureus, above 1000 µM.
Take `CCCCCCCCCCCCCC[N+](C)(C)CCOP(=O)([O-])OCCC`: the MTC in the series with Acanthamoeba quina [1] and in the series with Acanthamoeba lugdunensis was 125 µM in each case. The solubility result in series [2] was “soluble”. The half-maximal inhibitory concentration (IC50) amounted to 29.4 µM in the series on THP-1, 9.26 µM in the series on A2780, 20.9 µM in the series on MCF7 and 29.1 µM in the series on HuT78. The MIC in the series with Candida albicans was 86.3 µM (≈ 35.2 µg/mL); in the series on Escherichia coli, above 1000 µM; in the series with Staphylococcus aureus, above 1000 µM. Moreover, the inhibition at 24 h, 500 µM in series [5] came out at 12%.
Turning to `CCCCCCCCCC[N+](C)(C)CCOP(=O)([O-])OCCCCCCC`, the MTC with Acanthamoeba quina [1] and with Acanthamoeba lugdunensis was 125 µM throughout. Also, the solubility entry in series [2] is “soluble”. Further, the IC50 was found to be 647 µM in the series with THP-1, 4.7 µM in the series on A2780, 26.2 µM with MCF7 and 437 µM in the series with HuT78. Moreover, the minimal inhibitory concentration (MIC) in the series with Candida albicans is 352 µM (≈ 144 µg/mL); in the series with Escherichia coli it was above 1000 µM; in the series with Staphylococcus aureus, above 1000 µM. Moreover, the “growth inhibition (GI)” value in series [5] is recorded as “Non-toxic”.
`CCCCCCCCCCCCCCCCOP(=O)([O-])OCC[N+](C)(C)C` [MILTEFOSINE]: the MTC turned out to be 125 µM with Acanthamoeba quina [1] and 250 µM with Acanthamoeba lugdunensis. Moreover, the IC50 with THP-1 stood at 81.3 µM; in the series with A2780, 8.87 µM; in the series with MCF7, 35.7 µM; in the series on HuT78 it was 67.2 µM. For the same compound, the MIC in the series on Candida albicans was 2.87 µM (≈ 1.17 µg/mL); in the series with Escherichia coli, above 1000 µM; in the series on Staphylococcus aureus it was 11.5 µM (≈ 4.69 µg/mL). The same compound registered a CMC in [3] of 1.25 umol/dm3.
For `CCCCCCCCCCCCCCCOP(=O)([O-])OCC[N+](C)(C)CC`, the MTC in the series with Acanthamoeba quina [1] and with Acanthamoeba lugdunensis was 125 µM throughout. Further, the solubility result in series [2] was “soluble”. Besides, the half-maximal inhibitory concentration (IC50) with THP-1 turned out to be 96.8 µM; with A2780 it was 10.1 µM; with MCF7, 43.3 µM; in the series with HuT78 it was 62.7 µM. Also, the MIC with Candida albicans was 2.93 µM (≈ 1.19 µg/mL); in the series on Escherichia coli, above 1000 µM; in the series on Staphylococcus aureus, above 1000 µM.
With `CCCCCCCCCOP(=O)([O-])OCC[N+](C)(C)CCCCCCCC`, the MTC in the series on Acanthamoeba quina [1] and with Acanthamoeba lugdunensis was 250 µM each time. For the same compound, the solubility entry in series [2] is listed as “soluble”. Also, the IC50 in the series on THP-1 is 170 µM; with A2780, 7.31 µM; with MCF7, 34 µM; in the series on HuT78 it was 146 µM. For the same compound, the MIC in the series with Candida albicans is 734 µM (≈ 299 µg/mL); with Escherichia coli, above 1000 µM; in the series with Staphylococcus aureus it was above 1000 µM. The “growth inhibition (GI)” value in series [5] is “Non-toxic”.
On to `CCCCCCCCC[N+](C)(C)CCOP(=O)([O-])OCCCCCCCC`, for which the MTC in the series with Acanthamoeba quina [1] and in the series with Acanthamoeba lugdunensis was 125 µM throughout. Further, the solubility entry in series [2] was “soluble”. Besides, the IC50 in the series with THP-1 came out at 544 µM; in the series with A2780, 4.32 µM; in the series on MCF7, 19.2 µM; with HuT78 it was 280 µM. Also, the MIC was 367 µM (≈ 150 µg/mL) with Candida albicans, above 1000 µM with Escherichia coli and above 1000 µM with Staphylococcus aureus. Further, in series [5], the “growth inhibition (GI)” value is recorded as “Non-toxic”.
In the case of `CCCCCCCCCCC[N+](C)(C)CCOP(=O)([O-])OCCCCCC`, the values for the MTC in the series with Acanthamoeba quina [1] and in the series on Acanthamoeba lugdunensis were 125 µM and 62.5 µM, respectively. Also, in series [2], the solubility result is listed as “soluble”. Besides, the 50% inhibitory concentration (IC50) with THP-1 turned out to be 31.2 µM; with A2780 it was 25.7 µM; with MCF7 it was 64.5 µM; in the series with HuT78, 96 µM. Also, the MIC with Candida albicans was 360 µM (≈ 147 µg/mL); in the series with Escherichia coli, above 1000 µM; with Staphylococcus aureus, above 1000 µM.
Consider `CCCCCCCCCCCCOP(=O)([O-])OCC[N+](C)(C)CCCCC`, for which the MTC with Acanthamoeba quina [1] and in the series with Acanthamoeba lugdunensis was 125 µM in each case. Also, the solubility entry in [2] is “soluble”. Further, the half-maximal inhibitory concentration (IC50) with THP-1 turned out to be 93.2 µM; with A2780, 24.8 µM; in the series on MCF7, 66.1 µM; in the series with HuT78, 55.2 µM. Moreover, the results for the MIC in the series with Candida albicans, in the series on Escherichia coli and in the series with Staphylococcus aureus were 184 µM (≈ 74.8 µg/mL), above 1000 µM and above 1000 µM, respectively.
